Activity calls are given as the source filed them. The rule behind the calls is not given here.
Assays:
[1] = Cytotoxicity against human thymidine kinase-negative OST cells after 3 to 4 days; type: cell-based
[2] = Cytotoxicity against human Caco2 cells after 3 to 4 days; type: cell-based; conditions: Caco-2 cells
How it was run: (§1)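 Cells seeded at 20,000–75,000 per well with compound dilutions, incubated 3–4 days at 37°C, and counted on a Coulter particle counter; CC50 is the concentration inhibiting proliferation by 50%.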

[3] = Cytotoxicity against human U87 cells after 3 to 4 days; type: cell-based, U-87MG ATCC; how it was run: as §1
[4] = test system: Human immunodeficiency virus 1; assay: Antiviral activity against R5 tropic HIV-1 Bal infected in human Raji cells expressing DC-SIGN gene assessed as inhibition of virus capture by Raji cells after 60 mins by ELISA; type: functional, organism-based; conditions: Human immunodeficiency virus 1, Bal, 1 h
[5] = Binding affinity to HIV-1 3B gp120 assessed as dissociation rate constant after 6 mins by SPR analysis in presence of 10 mM CaCl2; set-up: species or system Human immunodeficiency virus 1
[6] = Binding affinity to HIV-1 3B gp120 after 6 mins by SPR analysis in presence of 10 mM CaCl2; set-up: species or system Human immunodeficiency virus 1
[7] = test system: Human immunodeficiency virus 1; assay: Antiviral activity against compound pretreated HIV-1 3B isolate 42 harboring gp120 mutant infected in human CEM cells assessed as inhibition of virus-induced cytopathicity after 3 to 4 days by microscopic analysis; type: functional, organism-based; conditions: Human immunodeficiency virus 1, 3B isolate 42, CCRF-CEM
How it was run: (§2)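 CEM or C8166 cells at 5 × 10^5/ml infected with HIV-1 at 100 CCID50 per ml, then mixed 1:1 with compound dilutions and held at 37°C for 3–4 days. Giant cells were counted microscopically at ×100 against untreated infected cultures. EC50 is the concentration cutting syncytium formation by 50%.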

PBMC [8] = assay: Immunostimulatory activity against human PBMC assessed as IL-2 production at 21 uM after 72 hrs; type: functional, cell-based
How it was run: (§3)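 Unstimulated PBMCs and PHA-blasts from three donors, in three independent experiments, cultured with test compound at 20 μg/ml (21 or 22 μM). Supernatants collected after 72 h. The cytokine profile was read on a Bio-Plex 27-plex human cytokine bead immunoassay, using beads coupled to cytokine-specific monoclonal antibodies and run per the kit instructions.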

PBMC [9] = assay: Immunostimulatory activity against human PBMC assessed as IL-4 production at 21 uM after 72 hrs; type: functional, cell-based; how it was run: as §3
PBMC [10] = assay: Immunostimulatory activity against human PBMC assessed as IL-10 production at 21 uM after 72 hrs; type: functional, cell-based
How it was run: (§4)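 PBMCs and PHA blasts from three donors (three independent experiments) cultured with 21 μM compound; supernatants collected at 72 h; cytokines quantified with the Bio-Plex human 27-plex bead immunoassay.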

PBMC [11] = assay: Immunostimulatory activity against human PBMC assessed as IL-12 production at 21 uM after 72 hrs; type: functional, cell-based; how it was run: as §3
PBMC [12] = assay: Immunostimulatory activity against human PBMC assessed as FGF production at 21 uM after 72 hrs; type: functional, cell-based; how it was run: as §4
PBMC [13] = assay: Immunostimulatory activity against human PBMC assessed as IP-10 production at 21 uM after 72 hrs; type: functional, cell-based; how it was run: as §3
PBMC [14] = assay: Immunostimulatory activity against human PBMC assessed as TNF-alpha production at 21 uM after 72 hrs; type: functional, cell-based; how it was run: as §3
PBMC [15] = assay: Immunostimulatory activity against human PBMC assessed as IL-1ra production at 22 uM after 72 hrs; type: functional, cell-based; how it was run: as §3
PBMC [16] = assay: Immunostimulatory activity against human PBMC assessed as IL-10 production at 22 uM after 72 hrs; type: functional, cell-based
PBMC [17] = assay: Immunostimulatory activity against human PBMC assessed as GM-CSF production at 22 uM after 72 hrs; type: functional, cell-based
PBMC [18] = assay: Immunostimulatory activity against human PBMC assessed as RANTES production at 22 uM after 72 hrs; type: functional, cell-based; how it was run: as §3
PBMC [19] = assay: Immunostimulatory activity against human PBMC assessed as suppression of IL-2 production at 21 uM after 72 hrs; type: functional; how it was run: as §3
PBMC [20] = assay: Immunostimulatory activity against human PBMC assessed as suppression of IL-4 production at 21 uM after 72 hrs; type: functional; how it was run: as §3
PBMC [21] = assay: Immunostimulatory activity against human PBMC assessed as suppression of IL-13 production at 21 uM after 72 hrs; type: functional; how it was run: as §3
[22] = test system: Human immunodeficiency virus 1; assay: Ratio of EC90 to EC50 for R5 tropic HIV-1 clade F isolate BZ163 infected in human PBMC; type: functional
How it was run: (§5)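 PBMCs from healthy donors were PHA-stimulated (2 μg/ml, 3 days, 37°C), then seeded at 0.5 × 10^6 per well with compound dilutions in RPMI 1640 with 10% FCS and IL-2 (25 U/ml). Virus was added at 250 pg p24 or p27/ml final. On day 12, supernatant HIV-1 p24 or HIV-2 p27 was measured by ELISA, giving EC50 and EC90.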

[23] = test system: Human immunodeficiency virus 1; assay: Ratio of EC90 to EC50 for X4 tropic HIV-1 group O isolate BCF06 infected in human PBMC; type: functional; how it was run: as §5
[24] = test system: Human immunodeficiency virus 1; assay: Ratio of EC90 to EC50 for X4 tropic HIV-1 3B infected in human PBMC; type: functional; how it was run: as §5
[25] = test system: Human immunodeficiency virus 1; assay: Ratio of EC90 to EC50 for X4 tropic HIV-1 Bal infected in human PBMC; type: functional; conditions: in the assay text read “R5 tropic” for “X4 tropic”; how it was run: as §5
[26] = test system: Human immunodeficiency virus 2; assay: Antiviral activity against HIV-2 ROD infected in human CEM cells assessed as inhibition of virus-induced cytopathicity after 3 to 4 days by microscopic analysis; type: functional, organism-based; conditions: Human immunodeficiency virus 2, ISOLATE ROD, CCRF-CEM
How it was run: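 CEM cells (5 × 10^5/ml) infected at 100 CCID50/ml, mixed 1:1 with compound dilutions, incubated 3–4 days at 37°C; giant cells counted microscopically against untreated infected controls; EC50 is the concentration preventing syncytium formation by 50%.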

[27] = test system: Human immunodeficiency virus 1; assay: Antiviral activity against HIV-1 3B infected in human MT4 cells assessed as inhibition of virus-induced cytopathicity after 7 days by trypan blue staining; type: functional, organism-based; conditions: Human immunodeficiency virus 1, 3B, MT4, 168 h
[28] = test system: Human immunodeficiency virus 2; assay: Antiviral activity against HIV-2 ROD infected in human MT4 cells assessed as inhibition of virus-induced cytopathicity after 7 days by trypan blue staining; type: functional, organism-based; conditions: Human immunodeficiency virus 2, ISOLATE ROD, MT4, 168 h
[29] = test system: Human immunodeficiency virus 1; assay: Antiviral activity against HIV-1 3B infected in human C8166 cells assessed as inhibition of virus-induced cytopathicity after 3 to 4 days by microscopic analysis; type: functional, organism-based; conditions: Human immunodeficiency virus 1, 3B; how it was run: as §2
[30] = test system: Human immunodeficiency virus 2; assay: Ratio of EC90 to EC50 for X4 tropic HIV-2 BV-5061 W infected in human PBMC
[31] = test system: Human immunodeficiency virus 1; assay: Antiviral activity against R5 tropic HIV-1 clade F isolate BZ163 infected in human PBMC assessed as inhibition of viral replication after 12 days by ELISA; conditions: Human immunodeficiency virus 1, clade F isolate BZ163, 12 days
[32] = test system: Human immunodeficiency virus 1; assay: Antiviral activity against R5 tropic HIV-1 clade C isolate ETH2220 infected in human PBMC assessed as inhibition of viral replication after 12 days by ELISA; conditions: Human immunodeficiency virus 1, clade C isolate ETH2220, 12 days

Row | Compound | CC50 [1] | CC50 [2] | CC50 [3] | IC50 [4] | Kd [5] | Kd [6] | EC50 [7] | Activity (PBMC [8]) | Activity (PBMC [9]) | Activity (PBMC [10]) | Activity (PBMC [11]) | Activity (PBMC [12]) | Activity (PBMC [13]) | Activity (PBMC [14]) | Activity (PBMC [15]) | Activity (PBMC [16]) | Activity (PBMC [17]) | Activity (PBMC [18]) | fold change (FC) (PBMC [19]) | fold change (FC) (PBMC [20]) | other results
1 | CN[C@@H]1[C@H](O[C@@H]2O[C@H](CO)[C@@H](O)[C@H](OS(=O)(=O)O)[C@H]2O)[C@@H](O)[C@H](O[C@H]2c3cc(C)c(C(=O)N[C@H](C)C(=O)O)c(O)c3-c3c(cc4c(c3O)C(=O)c3cc(OC)cc(O)c3C4=O)[C@@H]2O)O[C@@H]1C [PRADIMICIN S] | > 230 µM | > 230 µM | > 230 µM | 21 µM | 5.11 ×10⁻³ /s | 0.4 µM | > 50 µM | inactive | inactive | inactive | inactive | inactive | inactive | inactive | inactive | inactive | inactive | inactive | 4 | 2 | fold change (FC) (PBMC [21]): 2; Ratio [22]: 2; Ratio [23]: 2; Ratio [24]: 2; Ratio [25]: 2; EC50 [26]: 9.6 µM; EC50 [27]: 5 µM; EC50 [28]: 4.7 µM; EC50 [29]: 5.1 µM; Ratio [30]: 2; EC50 [31]: 17 µM; EC50 [32]: 17 µM
2 | CN[C@@H]1[C@H](O[C@@H]2OC[C@@H](O)[C@H](O)[C@H]2O)[C@@H](O)[C@H](O[C@H]2c3cc(C)c(C(=O)N[C@H](C)C(=O)O)c(O)c3-c3c(cc4c(c3O)C(=O)c3cc(OC)cc(O)c3C4=O)[C@@H]2O)O[C@@H]1C [PRADIMICIN A] | > 50 µM | > 50 µM | > 50 µM | 17 µM | 6.1 ×10⁻³ /s | 0.41 µM | > 50 µM | inactive | inactive | inactive | inactive | inactive | inactive | inactive | inactive | inactive | inactive | inactive | 4 | 2 | fold change (FC) (PBMC [21]): 2; Ratio [22]: 2; Ratio [23]: 2; Ratio [24]: 2; Ratio [25]: 2; EC50 [26]: 5.2 µM; EC50 [27]: 5.2 µM; EC50 [28]: 5 µM; EC50 [29]: 2.6 µM; Ratio [30]: 2; EC50 [31]: 8 µM; EC50 [32]: 10 µM

Source: ChEMBL document CHEMBL1671680, “Pradimicin S, a highly soluble nonpeptidic small-size carbohydrate-binding antibiotic, is an anti-HIV drug lead for both microbicidal and systemic use” (Antimicrob Agents Chemother, 2010)
